Assay results from ChEMBL document CHEMBL4196168 (J Med Chem, 2018).
pKd: −log10 of the molar value. The source made the active and inactive calls. The calls are words filed in the database; no cut-off is given here.

Assays:
[1] = biological target: Transthyretin (Homo sapiens) (UniProt P02766); assay: Binding affinity to transthyretin (unknown origin) assessed as free energy changes by ITC method
[2] = biological target: Transthyretin (Homo sapiens) (UniProt P02766); assay: Binding affinity to transthyretin in human serum assessed as protein occupancy at 2:1 compound to TTR ratio by fluorescent probe exclusion assay
[3] = biological target: Transthyretin (Homo sapiens) (UniProt P02766); assay: Binding affinity to transthyretin in human serum assessed as protein stabilization at 2:1 compound to TTR ratio after 72 hrs by Western blot
[4] = biological target: Transthyretin (Homo sapiens) (UniProt P02766); assay: Binding affinity to transthyretin (unknown origin) in pH 7.4 PBS buffer assessed as protein occupancy at 1:1 compound to TTR ratio by fluorescent probe exclusion assay
[5] = biological target: Transthyretin (Homo sapiens) (UniProt P02766); assay: Binding affinity to transthyretin (unknown origin) assessed as free TdeltaS changes by ITC method
[6] = biological target: Transthyretin (Homo sapiens) (UniProt P02766); assay: Binding affinity to transthyretin (unknown origin) assessed as free enthalpy changes by ITC method
[7] = biological target: Transthyretin (Homo sapiens) (UniProt P02766); details: 20 uM
[8] = Cmax in human at 250 mg bid; assay type: ADME, organism-based; set-up: dose 250 mg; details: in vivo
Albumin [9] = biological target: T1, Albumin (Homo sapiens, UniProt P02768); assay: Binding affinity to human serum albumin assessed as compound level bound to protein at 30 uM measured immediately after gel filtration; assay type: ADME; details: isolated protein
Outline: (§1)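 Compound (30 μM) preincubated 1 hr at 37 °C with purified human serum albumin (600 μM) in 10 mM sodium phosphate, 100 mM KCl, 1 mM EDTA, pH 7.6; gel filtration, then dialysis against buffer 24 hr at room temperature; albumin-bound compound quantified by HPLC at time zero and after dialysis; mean ± SD, n = 3.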

Albumin [10] = biological target: T1, Albumin; assay: Binding affinity to human serum albumin by ITC method; assay type: ADME
Canis familiaris [11] = assay: In-vivo binding affinity to transthyretin in beagle dog serum assessed as protein occupancy 20 mg/kg/day […] dosed as single administration via oral gavage; assay type: functional, organism-based; details: Canis lupus familiaris
Outline: (§2)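 Beagle dogs (2M/2F per group) received one oral gavage dose of 5 or 20 mg/kg in 0.5% methylcellulose; serum collected pre-dose and at 2, 4, 6, 8, 12, 24 hr; compound level by LCMS and TTR occupancy by FPE assay in serum (probe plus DMSO added).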

Canis familiaris [12] = assay: In-vivo binding affinity to transthyretin in beagle dog serum assessed as protein occupancy at 50 to 200 mg/kg/day dosed daily via oral gavage for 7 days by fluorescent probe exclusion assay; assay type: functional, organism-based; details: Canis lupus familiaris
Outline: (§3)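 Male and female beagle dogs gavaged daily 7 days with vehicle (6M/6F) or compound in 0.5% methylcellulose at 50 (2M/2F), 100 (2M/2F) or 200 mg/kg (6M/6F); jugular serum taken pre-dose day 1, pre-dose day 7 and 1 hr post-dose day 7; TTR occupancy by serum FPE assay, read at 3 hr.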

Albumin [13] = biological target: T1, Albumin; assay: Binding affinity to human serum albumin assessed as compound level bound to protein at 30 uM measured 124 hrs after dialysis; assay type: ADME; details: isolated protein, 24 h, in the assay text read “24 hrs” for “124 hrs”; outline: as §1
Canis familiaris [14] = assay: In-vivo binding affinity to transthyretin in beagle dog serum assessed as protein occupancy measured on day 7 at 50 to 200 mg/kg/day dosed daily via oral gavage for 7 days by fluorescent probe exclusion assay; assay type: functional, Canis lupus familiaris; outline: as §3
Canis familiaris [15] = assay: In-vivo binding affinity to transthyretin in beagle dog serum assessed as protein occupancy measured at 1 hr post dose on day 7 at 50 to 200 mg/kg/day dosed daily via oral gavage for 7 days by fluorescent probe exclusion assay; assay type: functional, Canis lupus familiaris; outline: as §3
Canis familiaris [16] = assay: In-vivo binding affinity to transthyretin in beagle dog serum assessed as protein occupancy 5 mg/kg/day […] dosed as single administration via oral gavage; assay type: functional, organism-based; details: Canis lupus familiaris; outline: as §2
[17] = biological target: T2, Transthyretin (Canis lupus familiaris) (UniProt A0A8I3NFK0); assay: Binding affinity to transthyretin in dog serum assessed as protein occupancy at 10 uM by fluorescent probe exclusion assay
Outline: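 Pooled commercial beagle dog serum (TTR 4.6 μM) with compound (10 μM, from DMSO stock) and FPE probe (final 3.6 μM); fluorescence ex 328/em 384 nm read for 6 hr at rt; % occupancy at 3 hr versus probe-alone DMSO control; mean ± SD, n = 4.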

[18] = biological target: T2, Transthyretin (Canis lupus familiaris); assay: Binding affinity to transthyretin in dog serum assessed as protein stabilization at 10 uM by Western blot
Outline: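 Pooled dog serum with compound (10 μM) or DMSO acidified in acetate buffer pH 4.0 for 0 and 72 h, glutaraldehyde crosslinked, SDS-PAGE, immunoblotted with anti-TTR antiserum (1:2,000); tetramer band intensity expressed relative to DMSO control at 0 hr; mean ± SD, n = 3.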

[19] = biological target: Transthyretin (Homo sapiens) (UniProt P02766); details: 10 uM
[20] = biological target: Transthyretin (Homo sapiens) (UniProt P02766); details: 10 uM; remark: listed apart in the source
[21] = Cmax in human at 80 mg qd; assay type: ADME, organism-based; set-up: dose 80 mg; details: in vivo
[22] = biological target: Transthyretin (Homo sapiens) (UniProt P02766); assay: Binding affinity to transthyretin (unknown origin) in human serum assessed as protein occupancy at 200 uM by fluorescent probe exclusion assay
[23] = biological target: Transthyretin (Homo sapiens) (UniProt P02766); details: 10 uM; remark: listed apart in the source
[24] = biological target: Transthyretin (Homo sapiens) (UniProt P02766); details: 10 uM; remark: listed apart in the source
Albumin [25] = biological target: T1, Albumin; assay: Binding affinity to human serum albumin; assay type: ADME
[26] = biological target: Transthyretin (Homo sapiens) (UniProt P02766); details: 10 uM; remark: listed apart in the source

T1 sequence (P02768 whole entry): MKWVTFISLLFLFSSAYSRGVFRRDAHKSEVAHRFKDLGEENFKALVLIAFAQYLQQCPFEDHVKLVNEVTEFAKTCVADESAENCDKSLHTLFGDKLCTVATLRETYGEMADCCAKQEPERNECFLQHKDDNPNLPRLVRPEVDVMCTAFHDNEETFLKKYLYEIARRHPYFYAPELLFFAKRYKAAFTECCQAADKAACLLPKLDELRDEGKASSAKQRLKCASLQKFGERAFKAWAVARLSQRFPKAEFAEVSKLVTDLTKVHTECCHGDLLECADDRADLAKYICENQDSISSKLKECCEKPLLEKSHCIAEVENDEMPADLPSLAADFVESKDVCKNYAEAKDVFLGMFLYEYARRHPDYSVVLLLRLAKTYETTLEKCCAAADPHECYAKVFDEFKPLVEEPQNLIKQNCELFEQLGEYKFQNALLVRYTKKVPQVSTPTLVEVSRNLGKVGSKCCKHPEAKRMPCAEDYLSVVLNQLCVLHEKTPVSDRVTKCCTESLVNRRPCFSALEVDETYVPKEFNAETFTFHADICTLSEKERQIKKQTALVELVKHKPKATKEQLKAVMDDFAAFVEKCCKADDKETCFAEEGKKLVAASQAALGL

Structure (SMILES) | deltaG [1] [kcal/mol] | Occ [2] [%] | Activity [3] [%] | Occ [4] [%] | TdeltaS [5] [kcal/mol] | deltaH [6] [kcal/mol] | other results
COC(=O)c1ccc(F)c(OCCCc2c(C)n[nH]c2C)c1 | -8.99 | 63.2 | 70.4 | 38.5 | 2.5 | -6.49 | 
Cc1nn(C)c(C)c1CCCOc1cc(C(=O)O)ccc1F | -9 | 43 | 32.1 | 29.7 | 4.27 | -4.73 | 
O=C(O)c1cc(-c2ccc(F)cc2F)ccc1O [DIFLUNISAL] |  |  |  | 28.7 | 0.34 | -8.38 | Occ [7]: 65%; Cmax [8]: 200 µM
Cc1n[nH]c(C)c1CCCOc1cc(C(=O)O)ccc1I | -9.61 | 75.9 | 86.7 | 58.3 | -0.21 | -9.82 | 
CCc1n[nH]c(CC)c1CCCOc1cc(C(=O)O)ccc1F | -8.1 | 20.8 | 23.2 | 17.2 | 6 | -2.1 | 
Cc1n[nH]c(C)c1CCCOc1cc(C(=O)O)ccc1F [ACORAMIDIS] |  |  |  |  |  |  | PB (Albumin [9]): 18.3 µM; pKd (Albumin [10]): 5.10; Activity (Canis familiaris [11]): Active; Activity (Canis familiaris [12]): Dose-dependent effect; PB (Albumin [13]): 7.8 µM; Occ (Canis familiaris [14]): 81 - 94%; Occ (Canis familiaris [15]): >97%; Activity (Canis familiaris [16]): Active; Activity [17]: Active; Activity [18]: Active
O=C(O)c1ccc2nc(-c3cc(Cl)cc(Cl)c3)oc2c1 |  | 49 | 41.5 | 49.9 | 6.39 | -5 | Occ [19]: Active; PB (Albumin [9]): 24.1 µM; PB (Albumin [13]): 18.8 µM; Occ [20]: Active; Cmax [21]: 20 µM; Occ [22]: 65%; Activity [17]: Active; Occ [23]: 41.5%; Occ [24]: Active; pKd (Albumin [25]): 5.60; Occ [26]: 68.2%; Activity [18]: Active
